# This excerpt belongs to a sample that is enriched for hits.
# Beta2AR agonist: beta2AR agonists driving receptor internalization, primary screen, cell-based, FAP fluorogen, flow cytometry; AID 504454, 2011; Am2.2-beta2AR cells; response, % (test concentration not listed); Beta-2 adrenergic receptor (Homo sapiens), P07550; hit rate 0.43% among 340,000;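 active = response above a set limit, near 3 SD of response in nonfluorescent compounds, cut at about 42% in these data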
# Target sequence (P07550 whole entry, looked up): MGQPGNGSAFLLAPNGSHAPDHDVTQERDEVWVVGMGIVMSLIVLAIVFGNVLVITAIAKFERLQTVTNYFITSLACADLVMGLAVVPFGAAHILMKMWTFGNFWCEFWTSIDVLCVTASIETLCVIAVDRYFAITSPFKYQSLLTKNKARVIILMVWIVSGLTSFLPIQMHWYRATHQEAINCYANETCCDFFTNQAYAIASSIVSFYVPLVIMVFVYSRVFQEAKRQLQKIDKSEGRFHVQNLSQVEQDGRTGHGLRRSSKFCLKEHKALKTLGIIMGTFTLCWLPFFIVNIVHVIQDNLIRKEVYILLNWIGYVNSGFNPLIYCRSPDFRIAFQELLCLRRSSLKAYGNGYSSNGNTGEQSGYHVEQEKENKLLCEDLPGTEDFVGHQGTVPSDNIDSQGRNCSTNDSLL
# VLA-4 inh: inhibition in human VLA-4 binding assay, primary screen, VLA-4 allosteric modulator project, MLPCN library, flow cytometry, VLA-4 expressing cells. ligand binding flow cytometry. inhibition, % (about 7 µM as worked out from the volumes in the protocol). Integrin alpha-4 (Homo sapiens), P13612. hit rate 0.2% among 330,000; in the data active = inhibition above about 50%
# CHOP inhibitor: inhibitors of CHOP promoter induction, primary screen, cell-based, unfolded protein response, luciferase reporter. CHO-K1 CHOP-promoter luciferase, tunicamycin-induced, 15-18 h. inhibition, % at 10 µM. hit rate 3.8% among 220,000. AID 2732, 2010;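 active = compounds that reduced the stress-induced luciferase reporter signal by more than about 70% of percent inhibition, limit read from the data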;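 note: 0% = tunicamycin plus vehicle and 100% = wells without tunicamycin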
# UPR XBP1 act: activators of adaptive XBP1 UPR arm, primary screen, cell-based, CHO-XBP1 luciferase reporter, luminescence, uHTS; IRE1-XBP1 UPR activation; percent of tunicamycin response, DMSO as zero; activation, % at 20 µM; hit rate 0.33% among 330,000; AID 463104, 2010;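 active = versus positive control, 20 µM dose yields 30% or more activation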;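 note: 100% = tunicamycin at 10 µg/mL and 0% = DMSO only wells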
#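 Material – CHO cell line with stable XBP1 luciferase reporter · Buffer or medium – F12 plus 10% FBS · Compound – single point, 20 µM final compound, 1% DMSO · Schedule – 16-18 h cell attachment at 37 °C, then 6 h compound exposure · Signal – Steady-Glo luminescence read · Benchmarks – high control tunicamycin 10 µg/mL final, low control DMSO vehicle only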
# UPR CHOP act: activators of apoptotic CHOP UPR arm, primary screen, cell-based, CHO-CHOP luciferase reporter, luminescence, uHTS; UPR activation; percent of tunicamycin response over DMSO baseline; activation, % at 10 µM; hit rate 0.34% among 330,000; AID 449763, 2010;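 active = at 10 µM dose, activation of 40% or more, normalized to positive control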;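 note: 100% = tunicamycin at 10 µg/mL and 0% = DMSO alone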
#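 assay system = CHO CHOP reporter cells | amount = 500 CHO-CHOP cells per well | buffer or medium = F12 with 10% FBS | incubation = 16-18 h cell attachment, then 6 h compound exposure, 37 °C | detection = luminescence read with Steady-Glo | read-out = percent activation relative to tunicamycin control | controls = tunicamycin high control, DMSO low control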
# * marks the source's active call; other numbers are inactive results; nt = not tested or not shown.
SMILES,Beta2AR agonist,VLA-4 inh,CHOP inhibitor,UPR XBP1 act,UPR CHOP act
Clc1ccc(-c2nnc(-c3ccccc3)nc2-c2c[nH]c3ccccc23)cc1,-1.4,-2.6,84.7*,-1.2,-0.5
Clc1ccccc1OCc1nnc(-c2ccccc2)o1,0.7,10.4,-9.3,0.6,9.0
CCC(Sc1nc2cc(OC)c(OC)cc2c(=O)n1Cc1ccco1)C(=O)NCCOC (stereo unspecified),-1.6,3.0,-20.7,3.0,-1.2
CCCOn1c(OCC(C)C)nc2ccccc2c1=O,10.8,9.1,72.8*,3.4,-0.4
COc1cc2c(O)c3c(c(-c4ccc5c(c4)OCO5)c2cc1OC)C(=O)OC3,44.9*,12.9,nt,-3.3,6.0
O=C(CSc1nnc(CNc2ccc(F)cc2)o1)OC1CCCCC1,2.5,6.8,10.2,0.1,2.1
Cc1ccc(S(=O)(=O)N/N=C2/CCCCC2C2CCCCC2)cc1[N+](=O)[O-] (stereo unspecified),-8.1,-9.6,79.2*,-1.9,-1.0
C=CCN(CC=C)S(=O)(=O)c1ccc(F)cc1,8.4,1.2,79.0*,-1.8,2.1
Cc1cccn2c(=O)c3cc(C(=O)NC4CCCCC4)c(=N)n(Cc4ccc(F)cc4)c3nc12,77.9*,-5.5,nt,0.1,9.5
COc1ccc(N2C(=O)CSC23CCC(C(C)(C)C)CC3)cc1 (stereo unspecified),-3.5,7.1,78.5*,4.2,1.5
CC(C#N)N1CCN(S(=O)(=O)c2ccc3c(c2)CCC3)CC1 (stereo unspecified),6.4,10.8,nt,1.3,-1.9
CC(C)Cc1nc2oc3c(NCC4CCCO4)ncnc3c2c2c1CCC2 (stereo unspecified),1.4,-7.6,51.6,27.6,4.6
COCCn1c(C)cc(C2=NNC(=Nc3ccccc3F)SC2)c1C,5.4,-1.9,70.0*,-5.6,-4.9
O=c1c2cc(Cl)ccc2nc(-c2ccc(Cl)c(Cl)c2)n1O,11.2,9.7,102.3*,10.4,1.8
Cc1cc(C)cc(N=Cc2ccc([N+](=O)[O-])s2)c1,8.6,-8.3,-72.3,0.9,2.8
COc1ccc(-c2cc(C)no2)cc1S(=O)(=O)N1CCN(C(=O)c2ccco2)CC1,-18.5,-9.7,nt,-8.6,2.5
COc1ccc(CNC(=O)C2CCCN(S(=O)(=O)c3c(C)noc3/C=C/N(C)C)C2)cc1 (stereo unspecified),-4.7,12.3,nt,-4.6,2.4
CC(=O)Nc1ccccc1/C=C/c1ccc2c(C)ccc(O)c2n1,5.3,23.4,-18.8,1.9,2.6
CCOc1ccccc1NC(=O)c1cc(C(=O)c2cc(Br)ccc2O)coc1=N,-4.5,-6.7,72.1*,-3.1,0.4
Cc1[nH]n(-c2ccccc2)c(=O)c1N=Nc1ccc(F)cc1,9.8,0.0,nt,-1.1,5.4
Cc1cccc(NC(=O)CSCC(=O)N(C)Cc2ccc(Cl)c(Cl)c2)c1,14.0,12.7,nt,-0.8,-1.3
O=C(N/N=C/c1cc2c(cc1Br)OCO2)c1c[nH]c2ccccc12,25.9,50.3*,0.9,1.2,0.1
Nc1c(C(=O)NCc2ccccc2)c2nc3ccccc3nc2n1CCCN1CCOCC1,6.8,9.8,101.6*,0.4,2.3
Clc1ccc(COc2ccccn2)c(Cl)c1,11.6,nt,28.9,1.4,3.4
C[n+]1c(-c2ccc(C=NNC(=O)c3ccc(C(=O)NN=Cc4ccc(-c5cn6ccccc6[n+]5C)cc4)cc3)cc2)cn2ccccc21,-16.4,nt,nt,nt,nt
SMILES,Beta2AR agonist,VLA-4 inh,CHOP inhibitor,UPR XBP1 act,UPR CHOP act
Cc1cccc(N2CCN(C(=O)c3ccc4nc(N5CCCCC5)sc4c3)CC2)c1C,8.5,1.9,49.8,1.3,-1.2
Cc1[nH]c2ccccc2c1-c1nc(-c2ccc(Cl)cc2)nnc1-c1ccccc1,nt,0.5,75.8*,23.1,8.1
COc1ccc(C(=O)/C=C2/C(=O)Nc3ccccc32)cc1,45.3*,-147.5,nt,15.9,20.4
C=CCN=C1NN=C(c2cc(C)n(CC=C)c2C)CS1,-4.1,0.0,92.7*,-6.8,-10.5
CCOc1ccc(-c2noc(CCC(=O)NCC3CCCO3)n2)cc1OC (stereo unspecified),3.2,-6.5,nt,1.7,-0.8
CCOc1ccc2oc(C(=O)O)c(C)c2c1,2.9,15.2,-10.8,-1.2,0.9
C1=C(c2ccco2)N2CCN=C2S1,-4.1,12.3,nt,-1.0,1.0
O=C(Cc1ccccc1)Nc1cccc(-c2nc3ncccc3o2)c1,-2.7,8.2,37.4,0.4,1.2
O=C(Nc1cccc(F)c1)C1CCN(C(=O)N2CCOc3ccccc32)CC1,-3.0,-1.4,nt,-1.4,-0.9
O=C1N(c2ccccc2)C(c2ccccc2)C12CCCCC2 (stereo unspecified),2.6,nt,nt,0.6,0.9
Oc1ccc(/C=N/Nc2ccnc3cc(Cl)ccc23)c(O)c1O,105.9*,0.3,nt,-0.8,9.4
CCCCNc1c(-c2cccc(-c3ccc(OC)cc3)c2)nc2ccc(C)cn12,49.2*,32.5,nt,-8.5,-6.9
COc1ccc(Cc2nc3ccc(C(=O)NC(C)c4cn(C)nc4C)cc3o2)cc1 (stereo unspecified),-1.5,10.0,nt,-4.3,1.4
CC(C)N(C(=O)COC(=O)[C@@H]1CC(O)CN1S(=O)(=O)c1ccc(C(C)(C)C)cc1)C(C)C (stereo partly specified),1.7,8.0,-2.7,-0.6,1.1
COc1ccc(-c2nc(C#N)c(NCCc3ccccc3)o2)cc1,6.2,13.8,89.6*,1.9,3.3
Cc1ccc(-c2cc3ccccc3nc2N2CCOCC2)cc1,4.7,17.2,72.1*,-4.2,-1.4
O=[N+]([O-])c1ccccc1/C=C/C=N/n1c(-c2ccc(Cl)cc2)n[nH]c1=S,3.8,14.6,81.7*,-0.4,-1.8
O=Cc1[nH]c2ccccc2c1N(C(=O)CCl)c1ccccc1,-1.8,nt,87.3*,nt,nt
CC1(C)OC(=O)C(=Cc2ccc(-c3ccc(S(N)(=O)=O)cc3)o2)C(=O)O1,1.9,13.4,100.4*,1.2,0.2
CC(C)COP(=O)(OCC(C)C)C(Nc1ccccc1)c1ccc2c(c1)OCO2 (stereo unspecified),1.2,15.6,75.8*,-4.0,0.2
COc1ccc(C(=S)N2CCN(c3cccc(Cl)c3)CC2)cc1,5.9,-4.0,-4.7,-2.5,-1.1
Cc1cccc(N2CCN(C(c3cccs3)c3nnnn3C(C)(C)C)CC2)c1C (stereo unspecified),8.1,0.0,77.4*,0.3,10.3
COc1ccc(N(CC(=O)Nc2cc(Cl)ccc2C)S(=O)(=O)c2c(C)n[nH]c2C)cc1,-17.1,-7.8,nt,-3.3,1.5
Cc1ccc(C2c3c(oc4ccccc4c3=O)C(=O)N2c2nnc(C(C)C)s2)o1 (stereo unspecified),-16.1,11.3,85.3*,3.3,-1.2
C=CCn1c(SCC(=O)NCCCC)nc2scc(-c3ccco3)c2c1=O,1.8,-3.4,93.4*,-0.5,-0.7

# Bioassay records (PubChem)
